Rows were chosen to be rich in hits. Some 2.6% of all compounds tested hit in one or more screens of this group.
HSF1 inhib: HSF1 inhibition | NIH3T3-HGL HSE-luciferase, MG132-induced, luminescence 8 h; stronger effect = lower value | activity change, negative = inhibition, % at 7.5 µM (by protocol) | 0.77% of 300,000 active | AID 2098;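 active means more than half of replicate wells show activity change below -50%, luminescence cut by over half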;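 further: luciferase reports HSF-1 transcriptional activity via heat shock element; 0% = median of DMSO wells and -100% = zero luminescence signal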
HSF-1 act: increases HSF-1 driven luciferase reporter signal. NIH3T3-HGL HSF-1 luciferase reporter, MG132, 8 h; 100% = twice DMSO control signal. activation, % at 9 µM. 1.7% of 300,000 active. AID 504408;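 active means mean replicate activation of at least 50% with a set share of replicates each reaching 50%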;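 further: 0% = median of the neutral control wells and 100% = twice that signal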
Rad51 HR inh: blocks human Rad51 in homologous recombination; Q06609; inhibition, % at 10 µM; hRad51 DNA strand exchange, fluorescence dequenching; 0.085% of 200,000 active;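 active means inhibition above 40% at the single screening dose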;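 further: 0% = DMSO control wells and 100% = blanks with heterologous ssDNA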
Target sequence (Q06609 whole entry, looked up): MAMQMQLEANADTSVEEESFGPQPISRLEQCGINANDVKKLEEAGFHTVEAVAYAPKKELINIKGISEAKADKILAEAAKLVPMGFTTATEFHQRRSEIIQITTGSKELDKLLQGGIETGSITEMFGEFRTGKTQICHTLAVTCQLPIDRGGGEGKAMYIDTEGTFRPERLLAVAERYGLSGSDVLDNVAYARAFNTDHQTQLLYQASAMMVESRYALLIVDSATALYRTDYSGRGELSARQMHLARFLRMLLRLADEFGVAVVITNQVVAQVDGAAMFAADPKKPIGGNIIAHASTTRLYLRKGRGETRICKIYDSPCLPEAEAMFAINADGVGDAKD
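material = hRad51 filaments on single-stranded DNA | timing = filaments 15 min 37 °C, then compound 30 min | signal = FRET fluorescence dequenching, excitation 485 nm, emission 520 nm | benchmarks = control wells and blank wells on each plate | evaluation = percent inhibition relative to plate controls and blanks | compound = 10 µM final, single point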
Hsp70 act: transcriptional activators of Hsp70; HeLa Hsp70 promoter luciferase reporter, luminescence; scaled: vehicle 0, proteasome-inhibitor control 100%; activation, % at 10 µM; 0.04% of 200,000 active;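 active means activation above the mean across all tested compounds plus 3 SD, cutoff set per campaign, cut at about 5.5% in these data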;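 further: 100% = MG132 at 30 µM as the positive control and 0% = DMSO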
HSV augment: increases HSV replication in cells | maximum fold increase | AID 1956 | 0.005% of 220,000 active | HSV replication augmentation in cells, fold increase; in the data active means maximum fold increase above about 1.5; tested in PC3 cells
Mdm2 ligase inh: inhibitors of human Mdm2 E3 ubiquitin ligase; Q00987; cell-based MDM2 ubiquitination luciferase reporter, 2 h; 0 = plate control, 100 = twice control, blank-subtracted; signal enhancement, % at 5 µM; 0.11% of 210,000 active;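 active means signal enhancement of 30% or more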;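 further: luminescence tracks abundance of the self-degrading MDM2-luciferase fusion protein; higher signal means inhibition of MDM2 E3 ligase activity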
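Assay system: stable mammalian line carrying autodegrading MDM2–luciferase fusion reporter; Input: 2000 cells in each well; Compound dosing: single-point 5 µM; Schedule: 2 h compound exposure at 37 °C; Signal: SteadyLite luciferase luminescence after 15 min room-temperature reagent incubation; Evaluation: % luminescence enhancement versus blank-corrected plate control mean; Benchmarks: plate controls and plate blanks.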
The depositor's hits bear a star; i = inactive; / = no result shown.

SMILES	HSF1 inhib	HSF-1 act	Rad51 HR inh	Hsp70 act	HSV augment	Mdm2 ligase inh
Cc1ccc(C)c(NC(=O)COc2coc(CN3CCc4ccccc4C3)cc2=O)c1	-51*	-62	/	/	/	/
Cc1ccc(-c2cc(=O)c3cc(Cl)ccc3[nH]2)cc1	10	16	/	1	/	/
COc1ccc(C2CC(=O)C(C=NCCO)=C(O)C2)cc1 (stereo not drawn)	-4	11	/	/	/	/
O=C1c2ccccc2C(=O)N1CCSc1ccccc1	65	103*	-3	1	i	-1
Cc1cc(NC(=O)CSc2nc(C(C)C)nc3c2c(=O)n(C)c(=O)n3C)no1	-2	-4	0	0	i	33*
COCCCNC(=O)C1CCN(C(=O)c2oc3cc4sc(N(C)C)nc4cc3c2C)CC1	14	-4	/	/	/	/
O=c1cc(CNc2cc(Cl)ccc2Cl)nc2sccn12	10	31	16	0	i	-1
COc1ccccc1C(=O)NCc1ccc(-c2nc3ccccc3s2)cc1	-59*	-53	-6	0	i	-49
COc1ccccc1CNC(=O)N1CCN(c2ccccc2C)CC1	-72*	-78	/	/	/	/
Cc1ccc2nc3sc(C(=O)NCc4ccco4)c(N)c3cc2c1	52	85*	-24	0	i	-24
Oc1c(Br)cc(Br)cc1C=NCc1ccc(F)cc1	-7	11	7	0	i	-15
COc1cc2c(cc1NC(=O)C(C)OC(=O)C1CC(=O)N(Cc3ccco3)C1)oc1ccccc12 (stereo not drawn)	35	74*	0	0	i	-10
COc1ccc(COCC(O)CN2CCc3ccccc3C2)cc1OC (stereo not drawn)	-2	-10	-1	0	i	15
CC(=O)Nc1cccc(C(=O)OCC(=O)c2ccccc2Cl)c1	39	85*	4	0	i	-49
COc1ccccc1OCc1nc2ccccc2n1C	7	34	/	/	/	/
CC(NC(=O)COC(=O)C1CCN(c2ccc(C(F)(F)F)cn2)CC1)c1ccc(Br)cc1 (stereo not drawn)	2	-2	/	/	/	/
CC(Cl)C(=O)c1c[nH]c2ccccc12 (stereo not drawn)	4	2	-5	0	i	-18
Cc1nc(CSc2ccc(Cl)cc2)cc(NCc2ccccc2)n1	13	25	4	0	i	-11
CCc1[nH]nc2c1C1(CCN(C(=O)OCc3ccccc3)CC1)C(C#N)=C(N)O2	7	55*	7	0	i	-18
N#C/C(=C\c1c(Oc2ccccc2F)nc2ccccn2c1=O)C(=O)NC1CCS(=O)(=O)C1 (stereo not drawn)	9	6	/	/	/	/
COc1ccccc1NC(=O)c1ccc([N+](=O)[O-])o1	-86*	-88	/	/	/	/
CCCCCSc1nc(C)c(CC(=O)O)c(=O)[nH]1	-92*	-94	2	-1	i	-11
Cn1c(=O)c(=O)n(C)c2cc(S(=O)(=O)N3CCCC3C(=O)Nc3ccc(F)cc3)ccc21 (stereo not drawn)	-3	-6	/	/	/	/
O=C(OCc1nnc(-c2ccc(Cl)cc2)o1)c1ccc(O)cc1	3	9	16	0	i	1
Cn1cccc1C(=O)NC(=O)COC(=O)C12CC3CC(CC(O)(C3)C1)C2	-61*	-69	6	0	i	-35
SMILES	HSF1 inhib	HSF-1 act	Rad51 HR inh	Hsp70 act	HSV augment	Mdm2 ligase inh
Cc1cc(C)cc(NC(=O)CN2C(=O)NC(C)(c3ccccc3)C2=O)c1 (stereo not drawn)	39	86*	7	0	i	-7
COc1ccc(CCN(C)C(=O)CN2C(=O)NC3(CCCCC3C)C2=O)cc1OC (stereo not drawn)	-6	-5	/	/	/	/
O=C(Nc1ccc(F)cc1F)Nc1sccc1-c1nc2ccccc2s1	-7	3	-2	/	i	-5
O=C(CSc1nc2ccccc2[nH]1)N1CCN(c2ccc(F)cc2)CC1	9	25	0	0	i	-18
CN(C)c1ccc(C(=O)Nc2ccc(S(=O)(=O)Nc3nccs3)cc2)cc1	-2	4	/	/	/	/
O=C1C2C3C=CC(C3)C2C(=O)N1/N=C/c1cn(Cc2ccccc2)c2ccccc12 (stereo not drawn)	1	25	24	0	i	3
Cc1cccc(NC(=O)CSc2nccn2Cc2ccco2)c1C	3	3	/	/	/	/
COC(=O)[C@@H](Cc1c[nH]c2ccccc12)NC(=O)c1ccc2c(c1)OCO2	30	70*	/	/	/	/
CCN(CC)S(=O)(=O)c1cccc(NC(=O)CCNC(=O)NC23CC4CC(CC(C4)C2)C3)c1	-66*	-74	/	/	/	/
C=CCNC(=S)Nc1sc2c(c1C(=O)OCC)CCN(C(=O)OCC)C2	26	61*	-14	0	i	-11
Cc1c(O)ccc(/C=N/Nc2ncccc2[N+](=O)[O-])c1O	36	55*	/	/	/	/

Bioassay records deposited in PubChem by several laboratories.
